Data set [1] concerns BV-2. Put plainly: Inhibition of LPS-activated nitric oxide production in mouse BV2 cells pre-treated for 60 mins before LPS challenge for 24 hrs by Griess assay. In kind it is functional, cell-based. Put shortly: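 LPS-activated BV-2 microglial cells; NO production measured by Griess assay; indomethacin as positive control; results expressed as IC50 (μM).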
The nature of data set [2]: Toxicity against mouse BV2 cells assessed as effect on cell viability at 80 uM incubated for 24 hrs by MTT assay. In kind it is cell-based. The settings on record: bv-2, 24 h.
Data set [3] has as its system BV-2. Put plainly: Inhibition of LPS-activated nitric oxide production in mouse BV2 cells at 80 uM pre-treated for 60 mins before LPS challenge for 24 hrs by Griess assay. In kind it is functional.

On to `CC(=O)OCC[C@]1(C)CC[C@@]2(O1)[C@H](C)C(=O)[C@@H](O)[C@H]1[C@@](C)(COC(C)=O)[C@H](O)CC[C@@]12C`, for which the IC50 with BV-2 [1] was determined as 45.7 µM. In data set [2], the Activity result is reported as “Non-toxic”. Turning to `CC(=O)OC[C@@]1(C)[C@H](OC(C)=O)CC[C@]2(C)C(CCC(C)(O)CCO)=C(C)C(=O)[C@@H](OC(C)=O)[C@@H]12` (stereo partly drawn), the inhibition at 80 µM with BV-2 [3] came to 50%. Same read-out and setting: as for `CC(=O)OC[C@@]1(C)[C@H](O)CC[C@]2(C)C(CCC(C)(O)CCO)=C(C)C(=O)[C@@H](OC(C)=O)[C@@H]12` (stereo partly drawn), the figure is < 50%. Turning to `CC(=O)OC[C@@]1(C)[C@H](OC(C)=O)CC[C@@]2(C)[C@H]1[C@H](OC(C)=O)C(=O)[C@@H](C)[C@]21CC[C@@](C)(CCO)O1`, the IC50 in the data set on BV-2 [1] was determined as 20.7 µM. Besides, in data set [2], the Activity result is on record as “Non-toxic”. For `CC(=O)OC[C@@]1(C)[C@H](O)CC[C@]2(C)C(CCC(C)(O)CCO)=C(C)C(=O)[C@@H](O)[C@@H]12` (stereo partly drawn) the same measures were 53.6 µM and “Non-toxic”. For the compound `CC(=O)OCC[C@]1(C)CC[C@@]2(O1)[C@H](C)C(=O)[C@@H](OC(C)=O)[C@H]1[C@@](C)(COC(C)=O)[C@H](O)CC[C@@]12C`, in the data set on BV-2 [1], the IC50 was found to be 63.7 µM. The Activity entry in data set [2] is reported as “Non-toxic”. On to `CC(=O)OCC[C@]1(C)CC[C@@]2(O1)[C@H](C)[C@@H](O)[C@@H](OC(C)=O)[C@H]1[C@@](C)(COC(C)=O)[C@H](OC(C)=O)CC[C@@]12C`, for which, in the data set on BV-2 [1], the IC50 worked out at 11 µM. Further, the Activity result in data set [2] is given as “Non-toxic”. With `CC(=O)O[C@@H]1CC[C@]2(C)C(CCC(C)(O)CCO)=C(C)C(=O)[C@@H](O)[C@H]2[C@@]1(C)CO` (stereo partly drawn), the inhibition at 80 µM with BV-2 [3] was < 50%. `CC(=O)OCC[C@]1(C)CC[C@@]2(O1)[C@H](C)C(=O)[C@@H](OC(C)=O)[C@H]1[C@@](C)(COC(C)=O)[C@H](OC(C)=O)CC[C@@]12C`: the IC50 in the data set with BV-2 [1] was determined as 48.1 µM. In addition, the Activity entry in data set [2] is given as “Non-toxic”.

On to `CC(=O)OC[C@@]1(C)[C@H](OC(C)=O)CC[C@@]2(C)[C@H]1[C@H](O)C(=O)[C@@H](C)[C@]21CC[C@@](C)(CCO)O1`, for which, in the data set on BV-2 [1], the IC50 amounted to 41.7 µM. Also, in data set [2], the Activity result is “Non-toxic”. The corresponding values for `CC(=O)OC[C@@]1(C)[C@H](O)CC[C@@]2(C)[C@H]1CC(=O)[C@@H](C)[C@]21CC[C@@](C)(CCO)O1` are 36.9 µM and “Non-toxic”. `COc1ccc2c(c1)c(CC(=O)O)c(C)n2C(=O)c1ccc(Cl)cc1` [INDOMETHACIN]: in the data set with BV-2 [1], the IC50 stood at 35.7 µM. As to `CC(=O)OCCC(C)(O)CCC1=C(C)C(=O)[C@@H](OC(C)=O)[C@H]2[C@@](C)(COC(C)=O)[C@H](OC(C)=O)CC[C@]12C` (stereo partly drawn), in the data set with BV-2 [1], the IC50 was 12.7 µM. Also, the Activity result in data set [2] is “Non-toxic”.

Turning to `CC(=O)OCC[C@]1(C)CC[C@@]2(O1)[C@H](C)[C@@H](O)C(=O)[C@H]1[C@@](C)(COC(C)=O)[C@H](O)CC[C@@]12C`, the IC50 in the data set on BV-2 [1] stood at 13.2 µM. In addition, in data set [2], the Activity result is given as “Non-toxic”. For the compound `CC(=O)OCC[C@]1(C)CC[C@@]2(O1)[C@H](C)[C@@H](OC(C)=O)[C@@H](O)[C@H]1[C@@](C)(COC(C)=O)[C@H](OC(C)=O)CC[C@@]12C`, the half-inhibitory concentration (IC50) in the data set on BV-2 [1] is 10 µM. For the same compound, the Activity entry in data set [2] is “Non-toxic”. The corresponding values for `CC(=O)O[C@@H]1C(=O)[C@@H](C)[C@]2(CC[C@@](C)(CCO)O2)[C@@]2(C)CC[C@@H](OC(C)=O)[C@](C)(CO)[C@H]12` are 16.2 µM and “Non-toxic”.

For the origin of these results see ChEMBL document CHEMBL3608304, “Anti-inflammatory Labdane Diterpenoids from Leonurus macranthus” (J Nat Prod, 2015).
